Test results reported in ChEMBL document CHEMBL4428108, “Carbohydrate-based peptidomimetics targeting neuropilin-1: Synthesis, molecular docking study and in vitro biological activities” (Bioorg Med Chem, 2016).
Activity calls are given as the source filed them. The rule behind the calls is not given here. Peptide text beside a SMILES is read from it.

How the values were obtained:
Neuropilin-1 [1] = target: T1, Neuropilin-1 (Homo sapiens, UniProt O14786); assay: Inhibition of biotinylated VEGF-A165 binding to recombinant NRP1 (unknown origin) at 100 uM measured after 2 hrs by competition binding assay relative to VEGF-A165
Outline: (§1)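 Competition ELISA. Wells coated overnight at room temperature with recombinant chimeric NRP-1 or KDR in PBS, then blocked with 0.5% BSA/PBS for 1 h at 37 °C. Biotinylated VEGF-A165 (5 ng/mL, heparin-containing blocking buffer) incubated 2 h at room temperature with or without compound; unlabelled VEGF-A165 as positive control. Bound tracer detected with streptavidin-HRP, read at 450 nm. Three independent experiments, triplicates.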

Neuropilin-1 [2] = target: T1, Neuropilin-1; assay: Inhibition of biotinylated VEGF-A165 binding to recombinant NRP1 (unknown origin) measured after 2 hrs by competition binding assay; outline: as §1
Neuropilin-1 [3] = target: T1, Neuropilin-1; assay: Binding affinity to NRP1 in HUVEC assessed as increase in AKT phosphorylation at 50 uM by Western blot analysis; type: cell-based
Outline: (§2)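 HUVECs exposed to 50 µM compound; tuftsin as reference. Lysate protein (40 µg) resolved by SDS-PAGE and blotted to PVDF. Probed overnight at 4 °C for pAKT (Ser473), total AKT, pERK1/2 (Thr202/Tyr204) and total ERK1/2. ECL detection and densitometry. Phospho/total band ratio normalized to non-treated cells.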

Neuropilin-1 [4] = target: T1, Neuropilin-1; assay: Binding affinity to NRP1 in HUVEC assessed as ratio of phosphorylated ERK to total ERK at 50 uM by Western blot analysis; type: cell-based; outline: as §2

T1 sequence (O14786 whole entry): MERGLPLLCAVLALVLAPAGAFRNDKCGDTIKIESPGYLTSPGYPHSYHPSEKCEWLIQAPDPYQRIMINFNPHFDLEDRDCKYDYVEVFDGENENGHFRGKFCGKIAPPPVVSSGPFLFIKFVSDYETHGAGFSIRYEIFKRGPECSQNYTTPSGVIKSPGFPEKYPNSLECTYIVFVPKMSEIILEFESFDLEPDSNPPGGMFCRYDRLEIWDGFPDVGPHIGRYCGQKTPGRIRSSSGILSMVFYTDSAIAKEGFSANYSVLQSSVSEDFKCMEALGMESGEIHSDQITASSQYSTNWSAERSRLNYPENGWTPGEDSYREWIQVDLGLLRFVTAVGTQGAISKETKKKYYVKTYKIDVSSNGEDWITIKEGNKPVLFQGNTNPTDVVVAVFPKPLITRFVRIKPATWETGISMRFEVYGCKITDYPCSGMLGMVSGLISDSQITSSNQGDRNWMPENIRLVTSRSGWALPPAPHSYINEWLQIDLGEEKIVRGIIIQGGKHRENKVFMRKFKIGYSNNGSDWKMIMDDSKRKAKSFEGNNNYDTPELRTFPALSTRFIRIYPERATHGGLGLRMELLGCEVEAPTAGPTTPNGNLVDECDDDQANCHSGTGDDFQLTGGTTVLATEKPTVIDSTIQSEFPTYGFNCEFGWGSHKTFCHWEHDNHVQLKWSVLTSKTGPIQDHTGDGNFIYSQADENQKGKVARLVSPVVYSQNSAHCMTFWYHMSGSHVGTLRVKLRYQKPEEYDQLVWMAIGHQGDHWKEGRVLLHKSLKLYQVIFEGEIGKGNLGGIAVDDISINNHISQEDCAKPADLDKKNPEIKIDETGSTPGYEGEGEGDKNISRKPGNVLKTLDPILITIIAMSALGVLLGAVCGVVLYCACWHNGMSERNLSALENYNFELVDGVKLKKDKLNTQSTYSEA

Row | inhibition (Neuropilin-1 [1]) [%] | SMILES | also measured
1 | 39 | CC1(C)O[C@@H]2[C@H](O1)[C@H](CN(CCCCNC(=N)N)C(=N)N)O[C@@H]2CC(=O)NCCc1c[nH]c2ccccc12 | 
2 | 5 | CC1(C)O[C@@H]2[C@H](O1)[C@H](Cn1cc(CCNC(=N)N)nn1)O[C@@H]2CC(=O)NCCc1c[nH]c2ccccc12 | 
3 | 4 | N=C(N)NCCCc1cn(C[C@@H]2O[C@H](CC(=O)NCCc3c[nH]c4ccccc34)[C@H](O)[C@@H]2O)nn1 | 
4 | 37 | N=C(N)NCCc1cn(C[C@@H]2O[C@H](CC(=O)NCCc3c[nH]c4ccccc34)[C@H](O)[C@@H]2O)nn1 | 
5 |  | C[C@@H](O)[C@H](N)C(=O)N[C@@H](CCCCN)C(=O)N1CCC[C@H]1C(=O)N[C@@H](CCCNC(=N)N)C(=O)O (H-TKPR-OH) | IC50 (Neuropilin-1 [2]): 25 µM; Activity (Neuropilin-1 [3]): Active; Ratio (Neuropilin-1 [4]): 0.88
6 | 52 | CC1(C)O[C@@H]2[C@H](O1)[C@H](CN(CCCCCNC(=N)N)C(=N)N)O[C@@H]2CC(=O)NCCc1c[nH]c2ccccc12 | IC50 (Neuropilin-1 [2]): 120 µM
7 | 26 | CC1(C)O[C@@H]2[C@H](O1)[C@@H](CN(CCNC(=N)N)C(=N)N)O[C@@H]2CC(=O)NCCc1c[nH]c2ccccc12 | 
8 | 5 | CC1(C)O[C@@H]2[C@H](O1)[C@H](CN(CCCNC(=N)N)C(=N)N)O[C@@H]2CC(=O)NCCc1c[nH]c2ccccc12 | 
9 | 18 | CC1(C)O[C@@H]2[C@H](O1)[C@H](Cn1cc(CCCNC(=N)N)nn1)O[C@@H]2CC(=O)NCCc1c[nH]c2ccccc12 | 
